TAG inh: triacylglycerol accumulation inhibition | H9c2 cells, Nile Red lipid (TAG) fluorescence; cells loaded with 200 µM oleic acid | inhibition, % at 12.5 µM | hit rate 0.66% among 230,000 | AID 651582;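 active = pattern-corrected inhibition of lipid staining of at least 50% with the nuclear-stain viability signal not falling by more than 50%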;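 note: 0% = DMSO wells and 100% = triacsin C control wells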
Efflux pump mplx: inhibitors of Candida antifungal efflux pumps expressed in yeast; S. cerevisiae Candida pump triplex, Nile Red efflux; AID 485275; inhibition, % at 10 µM; hit rate 0.44% among 330,000;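 active = plate passing quality check with inhibition over a set limit, or well fluorescence over plate mean plus 4 SD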;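 note: Nile Red retained in pooled yeast measured as flow cytometry median fluorescence; 0% = buffer negative control and 100% = Enniatin B positive control; higher means more Nile Red kept so more efflux inhibition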
AHR activator: human AHR activation; activation, % at 5 µM; AHR-responsive luciferase reporter cells, luminescence; P35869; hit rate 2.5% among 320,000; in the data active = activation above about 47%;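 note: 0% = vehicle wells and 100% = reference agonist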
Target sequence (P35869 whole entry, looked up): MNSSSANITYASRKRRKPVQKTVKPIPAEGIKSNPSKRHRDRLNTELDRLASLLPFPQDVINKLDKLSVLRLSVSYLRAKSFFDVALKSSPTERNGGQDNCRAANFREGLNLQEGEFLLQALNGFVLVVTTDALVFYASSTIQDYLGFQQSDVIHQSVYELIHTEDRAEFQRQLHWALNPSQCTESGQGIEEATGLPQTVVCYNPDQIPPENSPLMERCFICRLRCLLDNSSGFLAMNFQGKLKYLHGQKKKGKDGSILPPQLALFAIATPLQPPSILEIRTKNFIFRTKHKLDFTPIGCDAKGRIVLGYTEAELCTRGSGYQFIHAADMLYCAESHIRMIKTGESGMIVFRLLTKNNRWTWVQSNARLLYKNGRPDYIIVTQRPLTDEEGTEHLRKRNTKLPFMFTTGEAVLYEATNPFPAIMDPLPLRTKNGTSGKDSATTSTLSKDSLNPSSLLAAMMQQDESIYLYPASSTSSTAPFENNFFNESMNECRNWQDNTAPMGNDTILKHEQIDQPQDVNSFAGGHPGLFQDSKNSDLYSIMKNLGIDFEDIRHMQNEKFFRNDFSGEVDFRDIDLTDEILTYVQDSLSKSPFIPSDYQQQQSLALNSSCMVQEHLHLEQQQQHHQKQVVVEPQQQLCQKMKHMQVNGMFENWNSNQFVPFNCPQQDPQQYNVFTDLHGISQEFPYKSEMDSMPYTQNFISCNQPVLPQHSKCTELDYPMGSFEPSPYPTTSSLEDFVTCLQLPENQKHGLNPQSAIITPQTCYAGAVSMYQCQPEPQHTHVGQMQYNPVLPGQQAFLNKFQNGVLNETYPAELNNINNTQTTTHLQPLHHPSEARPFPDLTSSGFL
TbMetRS inhib: blocks T. brucei methionyl-tRNA synthetase activity; purified T. brucei MetRS, ATP depletion, Kinase-Glo luminescence; inhibition, % at 11.9 µM; hit rate 0.4% among 360,000;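 active = inhibition above a per-plate cutoff of the control wells' mean inhibition plus 3 SD, cut at about 5.5% in these data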;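 note: 0% = DMSO wells median and 100% = median of wells with control inhibitor compound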
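Dosing: 11.9 µM compound single dose, 0.9% DMSO; Assay system: purified T. brucei MetRS enzyme; Measured by: Kinase-Glo luciferase luminescence reporting remaining unconsumed ATP; Schedule: 15 min plus 2 h at 25 °C.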
SMARCA2 activ: activators of SMARCA2 function; hit rate 1% among 370,000; MG213 cells, MMTV-luciferase reporter, dexamethasone, overnight; activation, % at 9.1 µM; in the data active = activation above about 7.8%;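 note: 0% = vehicle wells and 100% = reference activator wells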
Tb MetRS conf: confirmation of Trypanosoma brucei MetRS inhibitors. hit rate 93% among 1,400. T. brucei MetRS enzyme, luminescence (ATP depletion). shares compounds with TbMetRS inhib. AID 624412. inhibition, % at 11.9 µM; in the data active = inhibition above about 7%
Jurkat cytotox: kills Jurkat cells in T. brucei MetRS counterscreen; inhibition, % at 8.3 µM; hit rate 12% among 1,400; shares compounds with TbMetRS inhib; Jurkat cells viability, ATP luminescence; in the data active = inhibition above about 15%;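 note: 0% = vehicle and 100% = reference inhibitor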
Tb MetRS inh FP: inhibits T. brucei methionyl tRNA synthetase in orthogonal FP test | purified T. brucei MetRS, fluorescence polarization | hit rate 44% among 1,400 | inhibition, % at 11.9 µM | shares compounds with TbMetRS inhib | AID 651607; in the data active = inhibition above about 17%;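 note: 0% = vehicle wells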
* marks the source's active call; other numbers are inactive results; x = no result shown. Compounds with a hit are over-represented: about 4.1% of the library has one in this group of screens.

SMILES | TAG inh | Efflux pump mplx | AHR activator | TbMetRS inhib | SMARCA2 activ | Tb MetRS conf | Jurkat cytotox | Tb MetRS inh FP
Cn1nccc1-c1coc2c(C(=O)N3CCOCC3)cccc12 | -7 | x | x | 7.6* | -2 | 5 | -10 | 2
Cc1ccc(C(Nc2ccccc2)c2ccc3ccc(C)nc3c2O)c(C)c1 (stereo unspecified) | x | x | x | x | -6 | x | x | x
Cc1cc(Cl)ccc1OCc1nnc2n1CCCCC2 | 4 | 0 | 1 | 9.4* | -2 | 20* | 0 | 9
CCn1c(SCC(=O)Nc2ccc(-c3nc4ccc(C)cc4s3)cc2)nnc1-c1ccccc1 | x | 0 | 3 | x | x | x | x | x
CCOC(=O)CNC(=O)CSc1ccc(-c2nc3ccccc3[nH]2)cn1 | x | 0 | 2 | 9.1* | 3 | 28* | 6 | 10
CCOc1ccc(N(CC(=O)Nc2c(C)n(C)n(-c3ccccc3)c2=O)S(=O)(=O)c2ccc(C(C)(C)C)cc2)cc1 | x | x | x | x | 0 | x | x | x
CC(C)CN1C(=O)[C@]2(CC(=O)N(C)C2c2ccccc2)c2cc(-n3cc(CN(C)C)nn3)ccc21 (stereo partly specified) | x | x | x | x | -1 | x | x | x
O=[N+]([O-])c1ccc(NCCNc2ccc(Cl)nn2)cc1 | -64 | 0 | 4 | 11* | 2 | 18* | 3 | 5
N#Cc1ccccc1CSc1nc2ncc(Br)cc2[nH]1 | 2 | 0 | 44 | 8.3* | -1 | 37* | -5 | 17*
CC/C(O)=C1\C(=O)CCCC1=NCc1nc2ccccc2[nH]1 | 14 | 0 | 17 | 8.9* | -2 | 16* | 2 | 5
O=C(OCC(=O)c1c[nH]c2ccccc12)c1ccc(OC(F)F)cc1 | -13 | x | x | 12* | -2 | 31* | 4 | 29*
COc1ccccc1NC(=O)N(C)C[C@H]1OCc2cn(nn2)CCCC(=O)N([C@H](C)CO)C[C@@H]1C | x | x | x | x | -3 | x | x | x
COc1cc(Cn2c3ccc(NC(=S)NCc4ccc(C)cc4)cc3c(=O)n2C)ccc1F | -24 | x | x | 7.9* | 2 | 28* | 1 | 16
COc1ccc(/C=N/NC(=O)CNC(=O)COc2ccccc2)cc1 | x | 0 | -4 | -1 | -4 | x | x | x
CCCCCCCCN1C(=O)[C@@H](CC(=O)NCCCOC)C[C@@]2(C(=O)OC)C1=C[C@H](C1CCCC1)O[C@@H]2C | x | x | x | x | -4 | x | x | x
COC(=O)[C@]12CCCCC=C1N(Cc1ccc(OC)cc1)C(=O)[C@@H]2CC(=O)N1CCSCC1 | x | x | x | x | -3 | x | x | x
O=C(Cn1cc(C(=O)C(=O)N2CCOCC2)c2ccccc21)Nc1cccc(C(F)(F)F)c1 | -6 | x | x | 90* | -4 | 97* | 3 | 95*
Cc1ccc(-n2c(SCC(=O)c3ccc(O)c(O)c3)nnc2-c2ccccc2)cc1 | x | x | x | x | -6 | x | x | x
CCCc1c(NC(=O)Nc2ccc(F)cc2)cnn1-c1ccccc1 | 3 | 0 | 7 | 7.1* | -5 | 17* | -7 | 8
O=C(c1noc2c1CCc1ccccc1-2)N1CCCc2ccccc21 | x | 0 | 2 | -1 | 1 | x | x | x
Cn1nc(C(F)(F)F)c(-c2cccc(C(F)(F)F)c2)c1NC(=O)Nc1ccc(F)cc1 | 10 | 0 | 0 | 41* | -7 | 58* | 10 | 38*
COc1cc(CNc2ncnc3c2[nH]c2ccc(C)cc23)cc(OC)c1 | -16 | 0 | 27 | 75* | -3 | 84* | 7 | 80*
O=C(NCc1cccc(Cl)c1)c1ccc2c(c1)SC1=NS(=O)(=O)CCN12 | x | 0 | -11 | 6.1* | -1 | 15* | 1 | 6
O=C(N/N=C/c1cccs1)c1cccc2cc[nH]c12 | x | 0 | 33 | -1 | 7 | x | x | x
O=C(c1cnccn1)N1CCc2c([nH]c3ccccc23)C1c1cccc(Cl)c1 (stereo unspecified) | x | 0 | 26 | 7.0* | -3 | 10* | 8 | 2
SMILES | TAG inh | Efflux pump mplx | AHR activator | TbMetRS inhib | SMARCA2 activ | Tb MetRS conf | Jurkat cytotox | Tb MetRS inh FP
N#Cc1ccc(/C=C2\CC3(OC(=O)c4ccco4)CCCN2C3)cc1 (stereo unspecified) | x | x | x | x | -3 | x | x | x
CC1CCN(C2=NC(=O)N(c3ccc(Br)cc3)C(=O)C2)CC1 | x | x | x | x | -2 | x | x | x
COc1ccc(CNC(=O)CSc2nc3ccc(C)cc3[nH]2)cc1OC | x | 0 | 19 | 8.9* | -2 | 21* | 3 | 7
Cc1ccc(NS(=O)(=O)c2c(C(=O)N3CCCCCC3)c(C)n(C)c2C)c(Cl)c1 | x | 0 | -1 | 0 | 1 | x | x | x
COc1ccc(N2CCN(C(=O)c3ccccc3)CC2)c([N+](=O)[O-])c1 | -5 | 0 | 6 | 8.2* | -4 | 9.3* | 6 | 10
O=C1CSc2ccc(C(=O)N3CCCC(C(=O)N4CCOCC4)C3)cc2N1 (stereo unspecified) | x | x | x | x | -2 | x | x | x
Cc1ccc(-c2onc3ccc(Cl)cc23)cc1 | x | 0 | 25 | 0 | -2 | x | x | x
CN(C)c1cccc2c(S(=O)(=O)NCC3CCN(C(=O)C(=O)c4cc5ccccc5o4)CC3)cccc12 | x | x | x | x | -7 | x | x | x
C=CCn1c(=N)n(CC(=O)OC)c2ccccc21 | -6 | 0 | 4 | 0 | -1 | x | x | x
C=CCc1cccc(CNc2nc3ccccc3n2C(C)C)c1O | x | 1 | 7 | 6.7* | -3 | 11* | 9 | 1
Cc1cc(C)cc(NC(=O)OC2CC3CC2[C@H]2CCCCN2[C@H]3Cc2ccccc2)c1 (stereo partly specified) | x | x | x | x | -1 | x | x | x
CC(=O)Nc1ccccc1NC(=O)c1ccccc1-c1ccccc1 | x | 0 | -1 | 46* | 3 | 3 | -1 | -4
O=C(NCCCCCCNC(=O)c1ccccc1O)c1ccccc1O | x | 0 | 4 | 6.7* | -1 | 14* | 8 | 6
COc1ccc(C(CNC(=O)Nc2ccc(Cl)cc2)N2CCN(C)CC2)cc1 (stereo unspecified) | x | 0 | 0 | 15* | 0 | 39* | 4 | 17*
COc1ccc(C(C)c2cc3c(cc2OCC(=O)O)OCO3)cc1 (stereo unspecified) | x | x | x | x | -4 | x | x | x
CCOC(=O)C(=Cc1ccc(-c2ccsc2C(=O)OC)o1)C(=O)OCC | x | 0 | -1 | 0 | 6 | x | x | x
Cc1ccc(NC(=O)CSc2nc(C)cc(=O)[nH]2)c(C)c1 | x | x | x | x | -2 | x | x | x
COc1cccc(NC(=O)CSCC(=O)Nc2ccccc2)c1 | -17 | 0 | 8 | 6.1* | 0 | 18* | -8 | 2
CC(N)c1csc(NC(=O)c2cc(C(C)(C)C)nn2Cc2ccccc2)n1 (stereo unspecified) | 28 | x | x | 0 | -7 | x | x | x
CC1(c2nnnn2Cc2ccccc2)CCSCC(=O)N1Cc1cccs1 (stereo unspecified) | x | x | x | x | -1 | x | x | x
O=C(Nc1ccc2c(c1)OCO2)N1CCC(c2nc3ccc(Cl)cc3[nH]2)CC1 | x | x | x | x | -2 | x | x | x
O=c1c2cc(Cl)ccc2[nH]c(=S)n1Cc1ccccn1 | x | 0 | 21 | 6.8* | 3 | 16* | 6 | 3
COc1ccc(-c2cc(C(=O)NN=Cc3cccn3C)[nH]n2)cc1 | x | x | x | x | 1 | x | x | x
